Test results taken from ChEMBL document CHEMBL3414463, “Discovery of potent and selective 8-fluorotriazolopyridine c-Met inhibitors” (J Med Chem, 2015).

Tests used:
[1] = biological target: T1, Hepatocyte growth factor receptor (Homo sapiens, UniProt P08581); assay: Inhibition of recombinant c-Met kinase domain (unknown origin) incubated for 30 mins using gastrin peptide substrate by HTRF assay
[2] = biological target: T1, Hepatocyte growth factor receptor; assay: Inhibition of HGF-stimulated c-Met autophosphorylation in serum starved human PC3 cells pre-incubated for 1 hr followed by human recombinant HGF stimulation for 10 mins by quantitative electrochemiluminescence immunoassay; type: cell-based, PC-3
How it was run: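 Serum-starved PC-3 cells (plated in high-glucose DMEM/10% FBS, then 16 h in low-glucose DMEM with 0.1% BSA) were treated with a 10-point inhibitor dilution for 1 h at 37 °C. Cells were then stimulated with 200 ng/mL recombinant human HGF for 10 min and lysed. Phospho-c-Met was captured with biotinylated anti-c-Met and 4G10 by electrochemiluminescence. IC50, n ≥ 2.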

[3] = Clearance in Sprague-Dawley rat at 0.25 mg/kg, iv; type: ADME, organism-based; design: dose 0.25 mg/kg, route intravenous; conditions: Sprague-Dawley, in vivo
[4] = Volume of distribution at steady state in Sprague-Dawley rat at 0.25 mg/kg, iv; type: ADME, organism-based; design: dose 0.25 mg/kg, route intravenous; conditions: in vivo, read-out: Vdss
How it was run: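 Male Sprague-Dawley rats were given a single IV dose of 0.25 mg/kg. The vehicle was DMSO, or for some compounds 20% (w/v) hydroxypropyl β-cyclodextrin in water adjusted to pH 3.5 with MSA. NC marks cases where the terminal disposition rate constant could not be characterized for lack of slope.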

[5] = Half life in Sprague-Dawley rat at 0.25 mg/kg, iv; type: ADME, organism-based; design: dose 0.25 mg/kg, route intravenous; conditions: in vivo
[6] = AUC (0 to infinity) in Sprague-Dawley rat at 0.25 mg/kg, iv; type: ADME, organism-based, Plasma; design: dose 0.25 mg/kg, route intravenous, time infinity; conditions: Sprague-Dawley, plasma
[7] = Oral bioavailability in Sprague-Dawley rat at 2 mg/kg; type: ADME, organism-based; conditions: in vivo
How it was run: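 Male Sprague-Dawley rats given 2.0 mg/kg orally in 2% (w/v) hydroxypropylmethylcellulose, 1% (w/v) Tween 80 in water, pH 2.2 (adjusted with HCl or MSA). Some inhibitors instead used 10% (v/v) dimethylacetamide in the same vehicle.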

Liver microsome [8] = assay: Unbound clearance rat liver microsomes at 1 uM in presence of NADPH by LC-MS/MS method; type: ADME
How it was run: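 Aliquots were taken at 0, 10, 20, 30 and 40 min, quenched with an equal volume of acetonitrile, centrifuged and analysed by LC/MS/MS.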

Liver microsome [9] = assay: Drug metabolism in human liver microsomes assessed as formation of (S)-2-(8-fluoro-6-(3-methylisoxazol-5-yl)-[1,2,4]triazolo[4,3-a]pyridin-3-yl)-2-(3-methoxyquinolin-6-yl)ethanol in presence of NADPH by LC-MS/MS method; type: ADME
How it was run: (§1)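 Compound incubated with NADPH in mouse, rat, dog, monkey or human liver microsomes. Metabolites were identified by accurate mass spectrometry and MS/MS, and selected ion chromatograms were used to build metabolite profiles.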

[10] = Drug metabolism in monkey liver microsomes assessed as formation of (S)-2-(8-fluoro-6-(3-methylisoxazol-5-yl)-[1,2,4]triazolo[4,3-a]pyridin-3-yl)-2-(3-methoxyquinolin-6-yl)ethanol in presence of NADPH by LC-MS/MS method; type: ADME, Macaca mulatta; conditions: rhesus monkey; how it was run: as §1
[11] = Drug metabolism in mouse liver microsomes assessed as formation of (S)-2-(8-fluoro-6-(3-methylisoxazol-5-yl)-[1,2,4]triazolo[4,3-a]pyridin-3-yl)-2-(3-methoxyquinolin-6-yl)ethanol formation in presence of NADPH by LC-MS/MS method; type: ADME; how it was run: as §1
Liver microsome [12] = assay: Drug metabolism in dog liver microsomes assessed as formation of (S)-2-(8-fluoro-6-(3-methylisoxazol-5-yl)-[1,2,4]triazolo[4,3-a]pyridin-3-yl)-2-(3-methoxyquinolin-6-yl)ethanol in presence of NADPH by LC-MS/MS method; type: ADME, Canis lupus familiaris; how it was run: as §1
Liver microsome [13] = assay: Drug metabolism in rat liver microsomes assessed as formation of (S)-2-(8-fluoro-6-(3-methylisoxazol-5-yl)-[1,2,4]triazolo[4,3-a]pyridin-3-yl)-2-(3-methoxyquinolin-6-yl)ethanol in presence of NADPH by LC-MS/MS method; type: ADME; how it was run: as §1
[14] = Drug metabolism in mouse liver microsomes assessed as formation of (S)-6-(1-(8-fluoro-6-(3-methylisoxazol-5-yl)-[1,2,4]triazolo[4,3-a]pyridin-3-yl)ethyl)quinolin-3-ol in presence of NADPH by LC-MS/MS method; type: ADME; how it was run: as §1
Liver microsome [15] = assay: Drug metabolism in rat liver microsomes assessed as formation of (S)-6-(1-(8-fluoro-6-(3-methylisoxazol-5-yl)-[1,2,4]triazolo[4,3-a]pyridin-3-yl)ethyl)quinolin-3-ol in presence of NADPH by LC-MS/MS method; type: ADME; how it was run: as §1
Liver microsome [16] = assay: Drug metabolism in dog liver microsomes assessed as formation of (S)-6-(1-(8-fluoro-6-(3-methylisoxazol-5-yl)-[1,2,4]triazolo[4,3-a]pyridin-3-yl)ethyl)quinolin-3-ol in presence of NADPH by LC-MS/MS method; type: ADME, Canis lupus familiaris; how it was run: as §1
[17] = Drug metabolism in mouse liver microsomes assessed as formation of (S)-(5-(8-fluoro-3-(1-(3-methoxyquinolin-6-yl)ethyl)-[1,2,4]triazolo[4,3-a]pyridin-6-yl)isoxazol-3-yl)methanol in presence of NADPH by LC-MS/MS method; type: ADME; how it was run: as §1
Liver microsome [18] = assay: Drug metabolism in rat liver microsomes assessed as formation of (S)-(5-(8-fluoro-3-(1-(3-methoxyquinolin-6-yl)ethyl)-[1,2,4]triazolo[4,3-a]pyridin-6-yl)isoxazol-3-yl)methanol in presence of NADPH by LC-MS/MS method; type: ADME; how it was run: as §1
Liver microsome [19] = assay: Drug metabolism in dog liver microsomes assessed as formation of (S)-(5-(8-fluoro-3-(1-(3-methoxyquinolin-6-yl)ethyl)-[1,2,4]triazolo[4,3-a]pyridin-6-yl)isoxazol-3-yl)methanol in presence of NADPH by LC-MS/MS method; type: ADME, Canis lupus familiaris; how it was run: as §1
[20] = Drug metabolism in mouse liver microsomes assessed as metabolite M3 formation in presence of NADPH by LC-MS/MS method; type: ADME; how it was run: as §1
Liver microsome [21] = assay: Drug metabolism in rat liver microsomes assessed as metabolite M3 formation in presence of NADPH by LC-MS/MS method; type: ADME; how it was run: as §1
Liver microsome [22] = assay: Drug metabolism in dog liver microsomes assessed as metabolite M3 in presence of NADPH by LC-MS/MS method; type: ADME, Canis lupus familiaris; how it was run: as §1

T1 sequence (P08581 whole entry, the tested form may be a part): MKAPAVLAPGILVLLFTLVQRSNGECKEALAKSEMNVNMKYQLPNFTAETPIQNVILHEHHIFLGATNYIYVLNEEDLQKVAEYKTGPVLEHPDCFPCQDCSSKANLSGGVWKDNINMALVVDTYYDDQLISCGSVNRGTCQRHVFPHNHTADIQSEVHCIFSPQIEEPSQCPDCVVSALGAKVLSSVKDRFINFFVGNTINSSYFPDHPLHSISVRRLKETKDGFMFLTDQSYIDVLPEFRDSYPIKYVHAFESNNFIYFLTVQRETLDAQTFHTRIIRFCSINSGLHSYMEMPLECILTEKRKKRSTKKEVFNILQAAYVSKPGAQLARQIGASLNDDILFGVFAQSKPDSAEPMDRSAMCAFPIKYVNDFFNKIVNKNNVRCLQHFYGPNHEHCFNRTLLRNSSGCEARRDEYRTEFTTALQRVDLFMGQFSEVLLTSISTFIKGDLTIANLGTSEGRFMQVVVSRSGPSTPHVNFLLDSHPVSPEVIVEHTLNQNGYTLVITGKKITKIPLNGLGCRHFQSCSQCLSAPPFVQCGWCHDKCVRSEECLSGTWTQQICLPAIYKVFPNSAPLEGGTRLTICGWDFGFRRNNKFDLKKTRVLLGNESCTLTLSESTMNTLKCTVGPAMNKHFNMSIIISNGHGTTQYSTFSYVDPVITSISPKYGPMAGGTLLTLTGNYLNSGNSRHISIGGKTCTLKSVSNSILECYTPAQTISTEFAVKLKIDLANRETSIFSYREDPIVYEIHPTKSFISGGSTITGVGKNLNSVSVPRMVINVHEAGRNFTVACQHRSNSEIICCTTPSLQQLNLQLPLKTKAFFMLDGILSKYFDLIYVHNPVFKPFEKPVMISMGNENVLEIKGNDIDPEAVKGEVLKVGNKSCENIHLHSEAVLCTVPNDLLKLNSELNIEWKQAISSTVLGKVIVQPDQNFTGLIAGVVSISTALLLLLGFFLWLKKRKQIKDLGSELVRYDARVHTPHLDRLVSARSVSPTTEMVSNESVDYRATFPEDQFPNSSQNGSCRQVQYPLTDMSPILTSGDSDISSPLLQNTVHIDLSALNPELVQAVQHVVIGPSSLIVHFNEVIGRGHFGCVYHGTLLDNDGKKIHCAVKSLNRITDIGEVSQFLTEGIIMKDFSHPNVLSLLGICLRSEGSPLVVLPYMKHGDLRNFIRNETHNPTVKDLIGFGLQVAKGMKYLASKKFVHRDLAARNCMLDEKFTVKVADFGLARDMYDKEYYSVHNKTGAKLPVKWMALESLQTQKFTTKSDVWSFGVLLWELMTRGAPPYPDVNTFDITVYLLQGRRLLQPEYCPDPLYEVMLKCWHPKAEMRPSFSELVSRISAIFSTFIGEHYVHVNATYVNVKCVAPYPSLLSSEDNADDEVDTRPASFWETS

IC50 [1]: 2 nM
IC50 [2]: 6 nM
clearance [3]: 1.5 mL/min/kg
Vd [4]: 0.18 L/kg
half-life [5]: 150 min
AUC(0-inf) [6]: 9 µM·h
bioavailability [7]: 42%
CL free (Liver microsome [8]): 14 L/h/kg
Drug metabolism (Liver microsome [9]): metabolite_detected
Drug metabolism [10]: metabolite_detected
Drug metabolism [11]: metabolite_notdetected
Drug metabolism (Liver microsome [12]): metabolite_notdetected
Drug metabolism (Liver microsome [13]): metabolite_notdetected
Drug metabolism [14]: metabolite_detected
Drug metabolism (Liver microsome [15]): metabolite_detected
Drug metabolism (Liver microsome [16]): metabolite_detected
Drug metabolism [17]: metabolite_detected
Drug metabolism (Liver microsome [18]): metabolite_detected
Drug metabolism (Liver microsome [19]): metabolite_detected
Drug metabolism [20]: metabolite_detected
Drug metabolism (Liver microsome [21]): metabolite_detected
Drug metabolism (Liver microsome [22]): metabolite_detected
Compound: COc1cnc2ccc([C@H](C)c3nnc4c(F)cc(-c5cc(C)no5)cn34)cc2c1
